Columns and labels:
Conditions in all cases: stereoisomer not certain
OR10G2 (Homo sapiens) = target: T1, OR10G2 (Homo sapiens) (UniProt Q8NGC3)
T1 sequence (whole entry): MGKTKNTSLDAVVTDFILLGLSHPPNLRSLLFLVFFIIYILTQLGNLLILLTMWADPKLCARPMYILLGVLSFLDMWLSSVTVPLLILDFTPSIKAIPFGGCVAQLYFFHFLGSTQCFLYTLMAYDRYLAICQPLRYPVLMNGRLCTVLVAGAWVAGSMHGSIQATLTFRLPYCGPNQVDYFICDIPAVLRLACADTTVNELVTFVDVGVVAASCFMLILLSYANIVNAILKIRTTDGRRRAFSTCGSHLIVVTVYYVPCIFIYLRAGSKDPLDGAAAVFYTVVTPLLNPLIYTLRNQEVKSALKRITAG
Summary of the method: (§1)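 Each receptor–molecule pair is labelled responsive or non-responsive (inactive) according to whether the original authors judged the measured signal statistically different from baseline. The data were taken from the main text and supplementary material of published papers and checked for typos and inconsistencies. Assay methods differed by source, with transient luciferase assays in mammalian cell lines being common.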

OR10G3 (Homo sapiens) = target: T2, OR10G3 (Homo sapiens) (UniProt Q8NGC4)
T2 sequence (whole entry): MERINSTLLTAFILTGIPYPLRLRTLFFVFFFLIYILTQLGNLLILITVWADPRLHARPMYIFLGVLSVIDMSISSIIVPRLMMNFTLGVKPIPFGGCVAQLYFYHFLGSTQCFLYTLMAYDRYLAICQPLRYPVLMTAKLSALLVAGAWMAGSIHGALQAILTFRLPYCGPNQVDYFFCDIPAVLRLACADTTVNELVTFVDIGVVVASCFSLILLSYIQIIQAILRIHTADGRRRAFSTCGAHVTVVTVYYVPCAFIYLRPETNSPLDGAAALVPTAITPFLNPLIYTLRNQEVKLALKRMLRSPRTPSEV
Summary of the method: as §1

OR10G4 (Homo sapiens) = target: T3, OR10G4 (Homo sapiens) (UniProt Q8NGN3)
T3 sequence (whole entry): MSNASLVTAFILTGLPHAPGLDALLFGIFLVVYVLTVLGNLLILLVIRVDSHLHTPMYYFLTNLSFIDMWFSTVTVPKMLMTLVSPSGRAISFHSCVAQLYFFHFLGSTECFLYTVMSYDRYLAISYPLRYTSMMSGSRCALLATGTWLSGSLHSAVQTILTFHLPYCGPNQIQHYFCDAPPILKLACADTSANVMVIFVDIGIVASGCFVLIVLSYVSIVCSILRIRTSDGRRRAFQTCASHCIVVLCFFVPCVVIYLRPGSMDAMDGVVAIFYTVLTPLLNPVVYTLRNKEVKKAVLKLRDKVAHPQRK
Summary of the method: as §1

OR10G6 (Homo sapiens) = target: T4, OR10G6 (Homo sapiens) (UniProt Q8NH81)
T4 sequence (whole entry): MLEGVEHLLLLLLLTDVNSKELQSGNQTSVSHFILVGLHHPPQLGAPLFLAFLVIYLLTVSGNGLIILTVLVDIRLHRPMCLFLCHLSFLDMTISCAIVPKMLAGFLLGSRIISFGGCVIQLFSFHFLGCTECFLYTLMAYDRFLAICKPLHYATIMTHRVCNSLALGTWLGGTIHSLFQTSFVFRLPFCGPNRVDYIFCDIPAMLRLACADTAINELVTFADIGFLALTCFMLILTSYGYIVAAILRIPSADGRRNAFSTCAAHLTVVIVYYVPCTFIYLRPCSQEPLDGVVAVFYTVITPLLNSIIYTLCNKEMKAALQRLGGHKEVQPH
Summary of the method: as §1

OR10G7 (Homo sapiens) = target: T5, OR10G7 (Homo sapiens) (UniProt Q8NGN6)
T5 sequence (whole entry): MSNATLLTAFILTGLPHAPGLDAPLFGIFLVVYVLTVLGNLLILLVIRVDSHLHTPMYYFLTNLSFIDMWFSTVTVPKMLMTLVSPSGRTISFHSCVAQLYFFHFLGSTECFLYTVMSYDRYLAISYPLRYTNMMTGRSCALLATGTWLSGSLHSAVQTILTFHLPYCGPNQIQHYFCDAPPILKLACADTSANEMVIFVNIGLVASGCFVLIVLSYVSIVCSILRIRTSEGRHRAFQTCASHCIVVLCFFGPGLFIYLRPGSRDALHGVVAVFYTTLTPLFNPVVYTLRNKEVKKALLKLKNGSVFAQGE
Summary of the method: as §1

OR10G8 (Homo sapiens) = target: T6, OR10G8 (Homo sapiens) (UniProt Q8NGN5)
T6 sequence (whole entry): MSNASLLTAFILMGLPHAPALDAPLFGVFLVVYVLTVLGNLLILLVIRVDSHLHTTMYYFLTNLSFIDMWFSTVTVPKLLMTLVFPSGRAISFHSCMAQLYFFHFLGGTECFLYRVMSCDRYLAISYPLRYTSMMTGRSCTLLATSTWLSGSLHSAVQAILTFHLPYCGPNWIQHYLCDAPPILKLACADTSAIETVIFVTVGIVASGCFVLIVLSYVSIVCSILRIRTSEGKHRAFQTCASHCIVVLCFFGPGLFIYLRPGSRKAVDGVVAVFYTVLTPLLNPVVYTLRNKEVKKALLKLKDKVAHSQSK
Summary of the method: as §1

OR10G9 (Homo sapiens) = target: T7, OR10G9 (Homo sapiens) (UniProt Q8NGN4)
T7 sequence (whole entry): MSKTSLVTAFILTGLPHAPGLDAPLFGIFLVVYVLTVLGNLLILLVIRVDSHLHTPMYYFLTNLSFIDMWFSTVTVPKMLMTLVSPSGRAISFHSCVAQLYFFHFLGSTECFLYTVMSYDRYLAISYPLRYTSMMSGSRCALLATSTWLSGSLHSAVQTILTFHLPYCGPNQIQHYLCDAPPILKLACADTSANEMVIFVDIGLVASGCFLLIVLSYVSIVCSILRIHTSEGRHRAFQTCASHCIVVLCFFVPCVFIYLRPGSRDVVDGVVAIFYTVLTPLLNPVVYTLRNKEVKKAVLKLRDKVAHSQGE
Summary of the method: as §1

OR10H1 (Homo sapiens) = target: T8, OR10H1 (Homo sapiens) (UniProt Q9Y4A9)
T8 sequence (whole entry): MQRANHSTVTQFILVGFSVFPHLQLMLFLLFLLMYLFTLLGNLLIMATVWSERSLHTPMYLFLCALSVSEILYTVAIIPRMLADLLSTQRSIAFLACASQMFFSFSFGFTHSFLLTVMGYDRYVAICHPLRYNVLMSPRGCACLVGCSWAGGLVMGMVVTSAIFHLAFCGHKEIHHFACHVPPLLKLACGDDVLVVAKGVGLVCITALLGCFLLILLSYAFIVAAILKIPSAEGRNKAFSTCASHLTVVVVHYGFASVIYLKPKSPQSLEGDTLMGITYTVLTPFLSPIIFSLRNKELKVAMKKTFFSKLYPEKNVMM
Summary of the method: as §1

OR10H2 (Homo sapiens) = target: T9, OR10H2 (Homo sapiens) (UniProt O60403)
T9 sequence (whole entry): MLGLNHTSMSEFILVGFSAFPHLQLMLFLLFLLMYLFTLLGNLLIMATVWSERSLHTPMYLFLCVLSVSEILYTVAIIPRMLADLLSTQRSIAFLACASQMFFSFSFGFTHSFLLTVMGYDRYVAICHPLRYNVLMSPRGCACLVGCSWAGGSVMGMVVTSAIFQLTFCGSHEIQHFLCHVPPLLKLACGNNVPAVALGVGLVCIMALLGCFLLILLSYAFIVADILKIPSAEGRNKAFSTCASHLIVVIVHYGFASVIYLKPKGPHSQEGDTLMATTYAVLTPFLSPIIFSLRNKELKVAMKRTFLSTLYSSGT
Summary of the method: as §1

OR10H3 (Homo sapiens) = target: T10, OR10H3 (Homo sapiens) (UniProt O60404)
T10 sequence (whole entry): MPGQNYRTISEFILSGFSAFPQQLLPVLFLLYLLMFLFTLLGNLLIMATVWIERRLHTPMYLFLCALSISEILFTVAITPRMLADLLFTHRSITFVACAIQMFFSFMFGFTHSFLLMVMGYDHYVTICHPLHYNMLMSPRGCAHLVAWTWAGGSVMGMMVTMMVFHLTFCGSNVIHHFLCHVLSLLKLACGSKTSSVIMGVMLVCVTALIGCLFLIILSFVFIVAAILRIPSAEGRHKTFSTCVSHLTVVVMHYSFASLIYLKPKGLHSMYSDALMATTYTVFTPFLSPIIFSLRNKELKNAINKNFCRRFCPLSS
Summary of the method: as §1

OR10H4 (Homo sapiens) = target: T11, OR10H4 (Homo sapiens) (UniProt Q8NGA5)
T11 sequence (whole entry): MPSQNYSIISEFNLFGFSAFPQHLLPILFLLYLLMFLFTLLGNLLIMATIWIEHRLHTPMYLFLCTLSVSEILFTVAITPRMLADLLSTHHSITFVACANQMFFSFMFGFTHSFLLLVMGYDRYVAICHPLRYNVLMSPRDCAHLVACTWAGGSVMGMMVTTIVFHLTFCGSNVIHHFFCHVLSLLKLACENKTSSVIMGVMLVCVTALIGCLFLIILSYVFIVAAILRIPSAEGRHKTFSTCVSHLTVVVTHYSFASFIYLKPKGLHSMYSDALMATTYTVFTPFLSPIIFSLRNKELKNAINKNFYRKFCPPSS
Summary of the method: as §1

OR10H5 (Homo sapiens) = target: T12, OR10H5 (Homo sapiens) (UniProt Q8NGA6)
T12 sequence (whole entry): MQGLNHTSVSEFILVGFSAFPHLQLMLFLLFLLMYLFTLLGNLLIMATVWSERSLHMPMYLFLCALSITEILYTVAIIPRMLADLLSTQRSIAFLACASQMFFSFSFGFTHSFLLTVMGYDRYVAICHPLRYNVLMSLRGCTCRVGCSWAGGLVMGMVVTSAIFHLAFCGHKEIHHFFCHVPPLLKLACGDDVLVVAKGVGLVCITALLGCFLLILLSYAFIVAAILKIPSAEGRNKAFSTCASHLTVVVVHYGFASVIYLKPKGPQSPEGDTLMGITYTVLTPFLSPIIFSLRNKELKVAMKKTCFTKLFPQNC
Summary of the method: as §1

OR10J1 (Homo sapiens) = target: T13, OR10J1 (Homo sapiens) (UniProt P30954)
T13 sequence (whole entry): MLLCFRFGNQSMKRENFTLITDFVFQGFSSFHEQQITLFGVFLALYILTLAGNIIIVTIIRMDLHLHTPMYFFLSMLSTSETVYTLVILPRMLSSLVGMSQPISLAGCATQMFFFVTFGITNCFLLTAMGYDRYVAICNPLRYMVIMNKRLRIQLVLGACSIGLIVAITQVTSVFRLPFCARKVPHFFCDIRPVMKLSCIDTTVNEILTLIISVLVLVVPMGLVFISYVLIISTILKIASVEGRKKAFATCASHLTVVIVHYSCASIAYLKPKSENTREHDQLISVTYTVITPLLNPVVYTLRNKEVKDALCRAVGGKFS
Summary of the method: as §1

OR10J3 (Homo sapiens) = target: T14, OR10J3 (Homo sapiens) (UniProt Q5JRS4)
T14 sequence (whole entry): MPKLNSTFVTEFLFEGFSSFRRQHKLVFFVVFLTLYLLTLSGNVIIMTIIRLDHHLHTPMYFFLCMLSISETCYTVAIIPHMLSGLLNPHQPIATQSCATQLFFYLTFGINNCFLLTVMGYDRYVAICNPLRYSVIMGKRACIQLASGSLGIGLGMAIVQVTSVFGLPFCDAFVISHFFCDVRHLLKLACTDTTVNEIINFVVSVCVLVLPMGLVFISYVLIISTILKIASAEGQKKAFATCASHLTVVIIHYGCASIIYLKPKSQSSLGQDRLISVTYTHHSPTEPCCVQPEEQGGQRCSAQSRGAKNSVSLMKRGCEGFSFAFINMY
Summary of the method: as §1

OR10J5 (Homo sapiens) = target: T15, OR10J5 (Homo sapiens) (UniProt Q8NHC4)
T15 sequence (whole entry): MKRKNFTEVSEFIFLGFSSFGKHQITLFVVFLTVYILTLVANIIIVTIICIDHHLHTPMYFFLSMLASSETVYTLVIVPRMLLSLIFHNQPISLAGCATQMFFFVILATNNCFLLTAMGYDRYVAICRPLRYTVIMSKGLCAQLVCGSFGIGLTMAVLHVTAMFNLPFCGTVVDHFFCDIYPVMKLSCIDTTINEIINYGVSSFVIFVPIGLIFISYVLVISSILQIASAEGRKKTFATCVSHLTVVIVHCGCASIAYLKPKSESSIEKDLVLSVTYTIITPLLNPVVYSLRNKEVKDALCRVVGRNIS
Summary of the method: as §1

OR10K1 (Homo sapiens) = target: T16, OR10K1 (Homo sapiens) (UniProt Q8NGX5)
T16 sequence (whole entry): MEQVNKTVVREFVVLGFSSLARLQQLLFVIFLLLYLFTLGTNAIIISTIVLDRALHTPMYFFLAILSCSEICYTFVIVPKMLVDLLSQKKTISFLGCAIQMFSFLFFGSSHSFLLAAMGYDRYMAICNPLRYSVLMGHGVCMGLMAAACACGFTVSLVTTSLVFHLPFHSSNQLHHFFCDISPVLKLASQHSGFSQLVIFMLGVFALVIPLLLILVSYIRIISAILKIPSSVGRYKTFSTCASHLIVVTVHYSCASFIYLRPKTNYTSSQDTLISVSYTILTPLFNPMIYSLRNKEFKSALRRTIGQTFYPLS
Summary of the method: as §1

OR10P1 (Homo sapiens) = target: T17, OR10P1 (Homo sapiens) (UniProt Q8NGE3)
T17 sequence (whole entry): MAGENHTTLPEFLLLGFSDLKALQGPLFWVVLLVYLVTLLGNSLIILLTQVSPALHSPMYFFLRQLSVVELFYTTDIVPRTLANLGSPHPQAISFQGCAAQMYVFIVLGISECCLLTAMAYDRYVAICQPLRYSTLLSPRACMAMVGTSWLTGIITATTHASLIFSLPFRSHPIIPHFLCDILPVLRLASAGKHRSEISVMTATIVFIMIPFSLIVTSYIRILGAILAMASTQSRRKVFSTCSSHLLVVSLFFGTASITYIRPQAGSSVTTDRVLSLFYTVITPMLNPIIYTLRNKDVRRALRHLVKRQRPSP
Summary of the method: as §1

OR10Q1 (Homo sapiens) = target: T18, OR10Q1 (Homo sapiens) (UniProt Q8NGQ4)
T18 sequence (whole entry): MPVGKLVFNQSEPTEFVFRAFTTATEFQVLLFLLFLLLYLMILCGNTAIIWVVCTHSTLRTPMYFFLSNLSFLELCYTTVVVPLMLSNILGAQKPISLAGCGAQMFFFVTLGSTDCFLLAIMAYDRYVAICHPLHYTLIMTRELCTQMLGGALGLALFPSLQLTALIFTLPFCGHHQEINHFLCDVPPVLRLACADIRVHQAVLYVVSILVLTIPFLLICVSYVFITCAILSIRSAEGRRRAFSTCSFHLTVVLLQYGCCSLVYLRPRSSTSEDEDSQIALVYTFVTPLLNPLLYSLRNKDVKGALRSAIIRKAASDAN
Summary of the method: as §1

Measured: odorant receptor agonist call;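 also: active if original authors judged signal statistically different from baseline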

CCCC(S)CCOC(C)=O (stereo not drawn)
inactive: all assays above

Source: the M2OR odorant receptor database
